Source: ChEMBL document CHEMBL4732167, “Structure based design, synthesis, and biological evaluation of imidazole derivatives targeting dihydropteroate synthase enzyme” (Bioorg Med Chem Lett, 2021)
In brackets after ≈: the same amount, converted by molar mass.

Tested on: Staphylococcus aureus
Assay: Antibacterial activity against Staphylococcus aureus MTCC 96 assessed as bacterial growth inhibition
Type: functional
Settings: not given

SMILES	MIC
COc1ccc(-n2c(SCC(=O)Nc3ccc(OCc4ccc(F)cc4)cc3)nc(C)c2C(C)=O)cc1	100 µg/mL (≈ 192 µM)
O=C(O)c1cn(C2CC2)c2cc(N3CCNCC3)c(F)cc2c1=O [CIPROFLOXACIN]	50 µg/mL (≈ 151 µM)
CC(=O)c1c(C)nc(SCC(=O)Nc2ccc(OCc3ccc(Cl)cc3)cc2)n1-c1ccc(Cl)cc1	100 µg/mL (≈ 185 µM)
CC1(C)S[C@@H]2[C@H](NC(=O)[C@H](N)c3ccccc3)C(=O)N2[C@H]1C(=O)O [AMPICILLIN]	250 µg/mL (≈ 715 µM)

Tested on: Escherichia coli
Assay: Antibacterial activity against Escherichia coli MTCC 443 assessed as bacterial growth inhibition
Type: functional
Settings: not given

SMILES	MIC
COc1ccc(-n2c(SCC(=O)Nc3ccc(OCc4ccc(F)cc4)cc3)nc(C)c2C(C)=O)cc1	12.5 µg/mL (≈ 24.1 µM)
O=C(O)c1cn(C2CC2)c2cc(N3CCNCC3)c(F)cc2c1=O [CIPROFLOXACIN]	25 µg/mL (≈ 75.4 µM)
CC(=O)c1c(C)nc(SCC(=O)Nc2ccc(OCc3ccc(Cl)cc3)cc2)n1-c1ccc(Cl)cc1	250 µg/mL (≈ 463 µM)
CC1(C)S[C@@H]2[C@H](NC(=O)[C@H](N)c3ccccc3)C(=O)N2[C@H]1C(=O)O [AMPICILLIN]	100 µg/mL (≈ 286 µM)

Tested on: Pseudomonas aeruginosa
Assay: Antibacterial activity against Pseudomonas aeruginosa MTCC 1688 assessed as bacterial growth inhibition
Type: functional
Settings: not given

SMILES	MIC
COc1ccc(-n2c(SCC(=O)Nc3ccc(OCc4ccc(F)cc4)cc3)nc(C)c2C(C)=O)cc1	25 µg/mL (≈ 48.1 µM)
CC(=O)c1c(C)nc(SCC(=O)Nc2ccc(OCc3ccc(Cl)cc3)cc2)n1-c1ccc(Cl)cc1	125 µg/mL (≈ 231 µM)
CC1(C)S[C@@H]2[C@H](NC(=O)[C@H](N)c3ccccc3)C(=O)N2[C@H]1C(=O)O [AMPICILLIN]	100 µg/mL (≈ 286 µM)

Tested on: Aspergillus niger
Assay: Antifungal activity against Aspergillus niger MTCC 282 assessed as fungal growth inhibition
Type: functional
Settings: not given

SMILES	MFC
COc1ccc(-n2c(SCC(=O)Nc3ccc(OCc4ccc(F)cc4)cc3)nc(C)c2C(C)=O)cc1	500 µg/mL (≈ 962 µM)
CC(=O)c1c(C)nc(SCC(=O)Nc2ccc(OCc3ccc(Cl)cc3)cc2)n1-c1ccc(Cl)cc1	> 1000 µg/mL

Tested on: Candida albicans
Assay: Antifungal activity against Candida albicans MTCC 227 assessed as fungal growth inhibition
Type: functional
Settings: not given

SMILES	MFC
COc1ccc(-n2c(SCC(=O)Nc3ccc(OCc4ccc(F)cc4)cc3)nc(C)c2C(C)=O)cc1	500 µg/mL (≈ 962 µM)
CC(=O)c1c(C)nc(SCC(=O)Nc2ccc(OCc3ccc(Cl)cc3)cc2)n1-c1ccc(Cl)cc1	1000 µg/mL (≈ 1850 µM)

Tested on: Streptococcus pyogenes
Assay: Antibacterial activity against Streptococcus pyogenes MTCC 442 assessed as bacterial growth inhibition
Type: functional
Settings: not given

SMILES	MIC
COc1ccc(-n2c(SCC(=O)Nc3ccc(OCc4ccc(F)cc4)cc3)nc(C)c2C(C)=O)cc1	100 µg/mL (≈ 192 µM)
O=C(O)c1cn(C2CC2)c2cc(N3CCNCC3)c(F)cc2c1=O [CIPROFLOXACIN]	50 µg/mL (≈ 151 µM)
CC(=O)c1c(C)nc(SCC(=O)Nc2ccc(OCc3ccc(Cl)cc3)cc2)n1-c1ccc(Cl)cc1	100 µg/mL (≈ 185 µM)
CC1(C)S[C@@H]2[C@H](NC(=O)[C@H](N)c3ccccc3)C(=O)N2[C@H]1C(=O)O [AMPICILLIN]	100 µg/mL (≈ 286 µM)

Tested on: Aspergillus clavatus
Assay: Antifungal activity against Aspergillus clavatus MTCC 1323 assessed as fungal growth inhibition
Type: functional
Settings: not given

SMILES	MFC
COc1ccc(-n2c(SCC(=O)Nc3ccc(OCc4ccc(F)cc4)cc3)nc(C)c2C(C)=O)cc1	500 µg/mL (≈ 962 µM)
CC(=O)c1c(C)nc(SCC(=O)Nc2ccc(OCc3ccc(Cl)cc3)cc2)n1-c1ccc(Cl)cc1	> 1000 µg/mL

Tested on: Mycobacterium tuberculosis
Assay: Antibacterial activity against Mycobacterium tuberculosis H37Rv assessed as bacterial growth inhibition
Type: functional
Settings: not given

SMILES	MIC
COc1ccc(-n2c(SCC(=O)Nc3ccc(OCc4ccc(F)cc4)cc3)nc(C)c2C(C)=O)cc1	50 µg/mL (≈ 96.2 µM)
CC(=O)c1c(C)nc(SCC(=O)Nc2ccc(OCc3ccc(Cl)cc3)cc2)n1-c1ccc(Cl)cc1	25 µg/mL (≈ 46.3 µM)

Tested on: Plasmodium falciparum
Assay: Antimalarial activity against Plasmodium falciparum assessed as parasite growth inhibition
Type: functional, organism-based
Settings: not given

SMILES	IC50
COc1ccc(-n2c(SCC(=O)Nc3ccc(OCc4ccc(F)cc4)cc3)nc(C)c2C(C)=O)cc1	1.4 µg/mL (≈ 2.69 µM)
CC(=O)c1c(C)nc(SCC(=O)Nc2ccc(OCc3ccc(Cl)cc3)cc2)n1-c1ccc(Cl)cc1	0.56 µg/mL (≈ 1.04 µM)

Tested on: Bacteria
Assay: Antibacterial activity against ESBL-producing bacteria assessed as bacterial growth inhibition
Type: functional
Settings: not given
Method in brief: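 Values are minimum inhibitory concentrations (MIC) in µg/mL, determined at an outside microbiology laboratory.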

SMILES	MIC
COc1ccc(-n2c(SCC(=O)Nc3ccc(OCc4ccc(F)cc4)cc3)nc(C)c2C(C)=O)cc1	25 µg/mL (≈ 48.1 µM)
CC(=O)c1c(C)nc(SCC(=O)Nc2ccc(OCc3ccc(Cl)cc3)cc2)n1-c1ccc(Cl)cc1	500 µg/mL (≈ 925 µM)

Tested on: Enterococcus
Assay: Antibacterial activity against vancomycin-resistant Enterococcus assessed as inhibition of bacterial growth
Type: functional
Settings: not given
Method in brief: (§1)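 Growth inhibition of the drug-resistant strain was read out as the minimum inhibitory concentration (MIC), reported in µg/mL. The same protocol was also run on an ESBL strain.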

SMILES	MIC
COc1ccc(-n2c(SCC(=O)Nc3ccc(OCc4ccc(F)cc4)cc3)nc(C)c2C(C)=O)cc1	100 µg/mL (≈ 192 µM)
CC(=O)c1c(C)nc(SCC(=O)Nc2ccc(OCc3ccc(Cl)cc3)cc2)n1-c1ccc(Cl)cc1	500 µg/mL (≈ 925 µM)

Tested on: Staphylococcus aureus
Assay: Antibacterial activity against methicillin-resistant Staphylococcus aureus assessed as inhibition of bacterial growth
Type: functional
Settings: not given
Method in brief: as §1

SMILES	MIC
COc1ccc(-n2c(SCC(=O)Nc3ccc(OCc4ccc(F)cc4)cc3)nc(C)c2C(C)=O)cc1	125 µg/mL (≈ 241 µM)
CC(=O)c1c(C)nc(SCC(=O)Nc2ccc(OCc3ccc(Cl)cc3)cc2)n1-c1ccc(Cl)cc1	125 µg/mL (≈ 231 µM)

Tested on: not listed separately
Assay: Antioxidant activity assessed as DPPH radical scavenging activity at 25 ug/ml (reference value: 22 to 40.2 %)
Type: functional
Settings: dose 25.0 µg/ml
Method in brief: (§2)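 DPPH radical scavenging was measured at 0, 25, 50, 75 and 100 µg/ml of each compound. Ascorbic acid was the reference.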

SMILES	Activity
COc1ccc(-n2c(SCC(=O)Nc3ccc(OCc4ccc(F)cc4)cc3)nc(C)c2C(C)=O)cc1	31.6%
CC(=O)c1c(C)nc(SCC(=O)Nc2ccc(OCc3ccc(Cl)cc3)cc2)n1-c1ccc(Cl)cc1	41.2%

Tested on: not listed separately
Assay: Antioxidant activity assessed as DPPH radical scavenging activity at 50 ug/ml (reference value: 22 to 40.2 %)
Type: functional
Settings: dose 50.0 µg/ml
Method in brief: as §2

SMILES	Activity
COc1ccc(-n2c(SCC(=O)Nc3ccc(OCc4ccc(F)cc4)cc3)nc(C)c2C(C)=O)cc1	54.2%
CC(=O)c1c(C)nc(SCC(=O)Nc2ccc(OCc3ccc(Cl)cc3)cc2)n1-c1ccc(Cl)cc1	51.7%

Tested on: not listed separately
Assay: Antioxidant activity assessed as DPPH radical scavenging activity at 75 ug/ml (reference value: 22 to 40.2 %)
Type: functional
Settings: dose 75.0 µg/ml
Method in brief: as §2

SMILES	Activity
COc1ccc(-n2c(SCC(=O)Nc3ccc(OCc4ccc(F)cc4)cc3)nc(C)c2C(C)=O)cc1	67.2%
CC(=O)c1c(C)nc(SCC(=O)Nc2ccc(OCc3ccc(Cl)cc3)cc2)n1-c1ccc(Cl)cc1	58.6%

Tested on: not listed separately
Assay: Antioxidant activity assessed as DPPH radical scavenging activity at 100 ug/ml (reference value: 22 to 40.2 %)
Type: functional
Settings: dose 100.0 µg/ml
Method in brief: as §2

SMILES	Activity
COc1ccc(-n2c(SCC(=O)Nc3ccc(OCc4ccc(F)cc4)cc3)nc(C)c2C(C)=O)cc1	84.3%
CC(=O)c1c(C)nc(SCC(=O)Nc2ccc(OCc3ccc(Cl)cc3)cc2)n1-c1ccc(Cl)cc1	85.7%

Tested on: not listed separately
Assay: Antioxidant activity assessed as nitric oxide radical scavenging activity at 25 ug/ml (reference value: 25.8 to 41.6 %)
Type: functional
Settings: dose 25.0 µg/ml
Method in brief: (§3)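 Nitric oxide radical scavenging was tested at 0, 25, 50, 75 and 100 µg/ml of compound.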

SMILES	Activity
COc1ccc(-n2c(SCC(=O)Nc3ccc(OCc4ccc(F)cc4)cc3)nc(C)c2C(C)=O)cc1	45.8%
CC(=O)c1c(C)nc(SCC(=O)Nc2ccc(OCc3ccc(Cl)cc3)cc2)n1-c1ccc(Cl)cc1	47.3%

Tested on: not listed separately
Assay: Antioxidant activity assessed as nitric oxide radical scavenging activity at 50 ug/ml (reference value: 25.8 to 41.6 %)
Type: functional
Settings: dose 50.0 µg/ml
Method in brief: as §3

SMILES	Activity
COc1ccc(-n2c(SCC(=O)Nc3ccc(OCc4ccc(F)cc4)cc3)nc(C)c2C(C)=O)cc1	63.4%
CC(=O)c1c(C)nc(SCC(=O)Nc2ccc(OCc3ccc(Cl)cc3)cc2)n1-c1ccc(Cl)cc1	64.3%

Tested on: not listed separately
Assay: Antioxidant activity assessed as nitric oxide radical scavenging activity at 75 ug/ml (reference value: 25.8 to 41.6 %)
Type: functional
Settings: dose 75.0 µg/ml
Method in brief: as §3

SMILES	Activity
COc1ccc(-n2c(SCC(=O)Nc3ccc(OCc4ccc(F)cc4)cc3)nc(C)c2C(C)=O)cc1	81.4%
CC(=O)c1c(C)nc(SCC(=O)Nc2ccc(OCc3ccc(Cl)cc3)cc2)n1-c1ccc(Cl)cc1	80.6%

Tested on: not listed separately
Assay: Antioxidant activity assessed as nitric oxide radical scavenging activity at 100 ug/ml (reference value: 25.8 to 41.6 %)
Type: functional
Settings: dose 100.0 µg/ml
Method in brief: as §3

SMILES	Activity
COc1ccc(-n2c(SCC(=O)Nc3ccc(OCc4ccc(F)cc4)cc3)nc(C)c2C(C)=O)cc1	90.5%
CC(=O)c1c(C)nc(SCC(=O)Nc2ccc(OCc3ccc(Cl)cc3)cc2)n1-c1ccc(Cl)cc1	88.8%

Tested on: not listed separately
Assay: Antioxidant activity assessed as hydrogen peroxide radical scavenging activity at 25 ug/ml (reference value: 23.6 to 43.1 %)
Type: functional
Settings: dose 25.0 µg/ml
Method in brief: (§4)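 Hydrogen peroxide scavenging was measured across a compound series of 0, 25, 50, 75 and 100 µg/ml.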

SMILES	Activity
COc1ccc(-n2c(SCC(=O)Nc3ccc(OCc4ccc(F)cc4)cc3)nc(C)c2C(C)=O)cc1	54%
CC(=O)c1c(C)nc(SCC(=O)Nc2ccc(OCc3ccc(Cl)cc3)cc2)n1-c1ccc(Cl)cc1	47.8%

Tested on: not listed separately
Assay: Antioxidant activity assessed as hydrogen peroxide radical scavenging activity at 50 ug/ml (reference value: 23.6 to 43.1 %)
Type: functional
Settings: dose 50.0 µg/ml
Method in brief: as §4

SMILES	Activity
COc1ccc(-n2c(SCC(=O)Nc3ccc(OCc4ccc(F)cc4)cc3)nc(C)c2C(C)=O)cc1	68.1%
CC(=O)c1c(C)nc(SCC(=O)Nc2ccc(OCc3ccc(Cl)cc3)cc2)n1-c1ccc(Cl)cc1	59.4%

Tested on: not listed separately
Assay: Antioxidant activity assessed as hydrogen peroxide radical scavenging activity at 75 ug/ml (reference value: 23.6 to 43.1 %)
Type: functional
Settings: dose 75.0 µg/ml
Method in brief: as §4

SMILES	Activity
COc1ccc(-n2c(SCC(=O)Nc3ccc(OCc4ccc(F)cc4)cc3)nc(C)c2C(C)=O)cc1	79.8%
CC(=O)c1c(C)nc(SCC(=O)Nc2ccc(OCc3ccc(Cl)cc3)cc2)n1-c1ccc(Cl)cc1	75.2%

Tested on: not listed separately
Assay: Antioxidant activity assessed as hydrogen peroxide radical scavenging activity at 100 ug/ml (reference value: 23.6 to 43.1 %)
Type: functional
Settings: dose 100.0 µg/ml
Method in brief: as §4

SMILES	Activity
COc1ccc(-n2c(SCC(=O)Nc3ccc(OCc4ccc(F)cc4)cc3)nc(C)c2C(C)=O)cc1	84.3%
CC(=O)c1c(C)nc(SCC(=O)Nc2ccc(OCc3ccc(Cl)cc3)cc2)n1-c1ccc(Cl)cc1	89.7%
